{
  "source": "ChEMBL document CHEMBL1649111",
  "about": "“Restoration of susceptibility of intracellular methicillin-resistant Staphylococcus aureus to beta-lactams: comparison of strains, cells, and antibiotics” (Antimicrob Agents Chemother, 2008)",
  "key": {"Staphylococcus aureus [1]": {"test_system": "Staphylococcus aureus", "assay": "Antimicrobial activity against hospital acquired methicillin-resistant and vancomycin-intermediate Staphylococcus aureus NRS18 obtained from patient with wound, skin and soft tissue infection by broth microdilution method at pH 5.5", "assay_type": "functional"}, "Staphylococcus aureus [2]": {"test_system": "Staphylococcus aureus", "assay": "Antimicrobial activity against Panton-valentine leukocidin positive community acquired methicillin-resistant Staphylococcus aureus N4042228 infected in human THP-1 cells assessed as decrease in bacterial count from original inoculum at high compound concentration after 24 hrs at pH 5.5", "assay_type": "functional", "in_short": "(§1)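 Bacteria phagocytosed by unactivated human THP-1 macrophages, then incubated 24 h with extracellular antibiotic at about 0.01× to 100× the pH 5.5 broth MIC. CFU per mg cell protein counted against the original inoculum, n = 3. A Hill-equation fit (slope factor 1) gave Emin and Emax, extrapolated to infinitely low and high concentration, and EC50. Static concentration was graphically interpolated.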"}, "Staphylococcus aureus [3]": {"test_system": "Staphylococcus aureus", "assay": "Antimicrobial activity against intracellular hospital acquired methicillin-resistant Staphylococcus aureus ATCC 33591 infected in activated human THP-1 cells assessed as increase in bacterial count from original inoculum at low compound concentration after 24 hrs at pH 7.4", "assay_type": "functional", "in_short": "(§2)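 THP-1 cells activated by 24-h culture with phorbol myristate acetate 2 mg/liter, then infected like unactivated THP-1. Cloxacillin dose range in mg/liter for 24 h. CFU per mg cell protein relative to the original inoculum, n = 3. Emin and Emax extrapolated from a Hill fit (slope 1), with EC50 as total drug; static concentration by graphical interpolation.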"}, "Staphylococcus aureus [4]": {"test_system": "Staphylococcus aureus", "assay": "Antimicrobial activity against intracellular hospital acquired methicillin-resistant Staphylococcus aureus ATCC 33591 activated infected in human THP-1 cells assessed as decrease in bacterial growth after 24 hrs at pH 7.4", "assay_type": "functional, organism-based", "conditions": "ATCC 33591, THP-1, 24 h", "in_short": "as §2"}, "[5]": {"assay": "Chemical stability of the compound assessed as compound remaining after 24 hrs PBS buffer by HPLC analysis at pH 5.5", "assay_type": "physicochemical", "conditions": "read-out: Activity", "in_short": "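Drug at 50 mg/liter initial concentration incubated 24 h at 37°C in buffered medium at pH 7.4 or 5.5. Remaining drug measured by HPLC signal disappearance; mobile phase 25 mM phosphate buffer pH 6.7 with acetonitrile (75:25).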"}, "Staphylococcus aureus [6]": {"test_system": "Staphylococcus aureus", "assay": "Antimicrobial activity against hospital acquired methicillin-resistant Staphylococcus aureus ATCC 33591 infected in human THP-1 cells assessed as decrease in bacterial count from original inoculum at high compound concentration after 24 hrs at pH 7.4", "assay_type": "functional"}, "Staphylococcus aureus [7]": {"test_system": "Staphylococcus aureus", "assay": "Bacteriostatic activity against intracellular beta-lactamase negative methicillin-susceptible Staphylococcus aureus ATCC 25923 infected in human keratinocytes assessed as decrease in bacterial growth after 24 hrs at pH 7.4", "assay_type": "functional", "in_short": "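Primary human skin keratinocytes or Calu-3 bronchial epithelial cells infected with MSSA ATCC 25923 at 5 × 10⁷ to 1 × 10⁸ bacteria/ml, 2 h internalization. Postphagocytosis inoculum 1.5 × 10⁶ to 3.0 × 10⁶ CFU/mg protein. Cloxacillin concentration range for 24 h; CFU/mg protein change vs. inoculum (n = 3). Hill fit gives Emin/Emax; static concentration by graphical interpolation.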"}, "Staphylococcus aureus [8]": {"test_system": "Staphylococcus aureus", "assay": "Antimicrobial activity against hospital acquired methicillin-resistant Staphylococcus aureus ATCC 33591 infected in human THP-1 cells assessed as decrease in bacterial growth after 24 hrs at pH 5.5", "assay_type": "functional, organism-based", "conditions": "ATCC 33591, THP-1, 24 h", "in_short": "as §1"}, "Staphylococcus aureus [9]": {"test_system": "Staphylococcus aureus", "assay": "Antimicrobial activity against hospital acquired methicillin-resistant Staphylococcus aureus N4120210 obtained from urinary tract infection of patient infected in human THP-1 cells assessed as increase in bacterial count from original inoculum at low compound concentration after 24 hrs at pH 5.5", "assay_type": "functional, Urine", "in_short": "as §1"}, "Staphylococcus aureus [10]": {"test_system": "Staphylococcus aureus", "assay": "Antimicrobial activity against intracellular hospital acquired methicillin-resistant Staphylococcus aureus ATCC 33591 infected in human keratinocytes assessed as increase in bacterial count from original inoculum at low compound concentration after 24 hrs at pH 7.4", "assay_type": "functional", "in_short": "(§3)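 Primary human skin keratinocytes or Calu-3 bronchial epithelial cells, given an inoculum of 5 × 10⁷ to 1 × 10⁸ bacteria/ml and 2 h for internalization. Post-phagocytosis load 1.5 × 10⁶ to 3.0 × 10⁶ CFU per mg cell protein. Cloxacillin dose range in mg/liter for 24 h, n = 3. Hill-derived Emin, Emax and EC50; static concentration interpolated.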"}, "Staphylococcus aureus [11]": {"test_system": "Staphylococcus aureus", "assay": "Antimicrobial activity against hospital acquired methicillin-resistant and vancomycin-intermediate Staphylococcus aureus VRS2 obtained from patient with wound, skin and soft tissue infection by broth microdilution method at pH 7.4", "assay_type": "functional", "in_short": "(§4)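 Minimal inhibitory concentration by broth microdilution at pH 7.4, read in mg/liter. The MRSA genotype was confirmed by mecA PCR, and the SCCmec subgroup was assigned by multiplex PCR.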"}, "Staphylococcus aureus [12]": {"test_system": "Staphylococcus aureus", "assay": "Antimicrobial activity against constitutive beta-lactamase negative methicillin-resistant Staphylococcus aureus COL NRS100 infected in human THP-1 cells assessed as decrease in bacterial count from original inoculum at high compound concentration after 24 hrs at pH 5.5", "assay_type": "functional", "in_short": "as §1"}, "Staphylococcus aureus [13]": {"test_system": "Staphylococcus aureus", "assay": "Antimicrobial activity against hospital acquired methicillin-resistant Staphylococcus aureus N4120210 obtained from urinary tract infection of patient infected in human THP-1 cells assessed as decrease in bacterial growth after 24 hrs at pH 5.5", "assay_type": "functional, organism-based", "conditions": "N4120210, THP-1, Urine", "in_short": "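THP-1 macrophages were infected, then incubated 24 h with cloxacillin at extracellular concentrations from about 0.01× to 100× the MIC measured in broth at pH 5.5, with gentamicin 0.5 mg/liter to block extracellular growth. CFU per mg cell protein were counted as change from the original inoculum (n = 3). A Hill-equation fit gave Emax, EC50 (multiples of MIC) and static concentration.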"}, "Staphylococcus aureus [14]": {"test_system": "Staphylococcus aureus", "assay": "Bacteriostatic activity against intracellular hospital acquired methicillin-resistant Staphylococcus aureus ATCC 33591 infected in activated human THP-1 cells assessed as decrease in bacterial growth after 24 hrs at pH 7.4", "assay_type": "functional", "in_short": "as §2"}, "Staphylococcus aureus [15]": {"test_system": "Staphylococcus aureus", "assay": "Antimicrobial activity against hospital acquired methicillin-resistant Staphylococcus aureus N4120032 obtained from wound infection of patient by broth microdilution method at pH 5.5", "assay_type": "functional"}, "Staphylococcus aureus [16]": {"test_system": "Staphylococcus aureus", "assay": "Antimicrobial activity against Panton-valentine leukocidin positive community acquired methicillin-resistant Staphylococcus aureus N4042228 by broth microdilution method at pH 7.4", "assay_type": "functional", "in_short": "as §4"}, "Staphylococcus aureus [17]": {"test_system": "Staphylococcus aureus", "assay": "Antimicrobial activity against Panton-valentine leukocidin positive community acquired methicillin-resistant Staphylococcus aureus N4090440 obtained from wound infection of patient infected in human THP-1 cells assessed as decrease in bacterial growth after 24 hrs at pH 5.5", "assay_type": "functional, organism-based", "conditions": "N4090440, THP-1, 24 h", "in_short": "as §1"}, "Staphylococcus aureus [18]": {"test_system": "Staphylococcus aureus", "assay": "Bacteriostatic activity against hospital acquired methicillin-resistant and vancomycin-intermediate Staphylococcus aureus VRS2 infected in human THP-1 cells assessed as decrease in bacterial growth after 24 hrs at pH 5.5", "assay_type": "functional", "in_short": "(§5)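 Human THP-1 macrophages infected with each S. aureus strain. Cloxacillin added extracellularly at about 0.01× to 100× the broth MIC measured at pH 5.5, with gentamicin 0.5 mg/liter to stop extracellular growth. Incubated 24 h. CFU counted per mg cell protein as change from the post-phagocytosis inoculum, n = 3. Emin, Emax and EC50 from a Hill fit; static concentration by graphical interpolation.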"}, "Staphylococcus aureus [19]": {"test_system": "Staphylococcus aureus", "assay": "Antimicrobial activity against intracellular beta-lactamase negative methicillin-susceptible Staphylococcus aureus ATCC 25923 infected in human Calu3 cells assessed as decrease in bacterial count from original inoculum at high compound concentration after 24 hrs at pH 7.4", "assay_type": "functional, Calu-3", "in_short": "as §3"}, "Staphylococcus aureus [20]": {"test_system": "Staphylococcus aureus", "assay": "Antimicrobial activity against hospital acquired methicillin-resistant and vancomycin-intermediate Staphylococcus aureus VRS2 obtained from wound, skin and soft tissue infection of patient infected in human THP-1 cells assessed as decrease in bacterial count from original inoculum at high compound concentration after 24 hrs at pH 5.5", "assay_type": "functional", "in_short": "as §5"}, "Staphylococcus aureus [21]": {"test_system": "Staphylococcus aureus", "assay": "Antimicrobial activity against hospital acquired methicillin-resistant Staphylococcus aureus HMC546 by broth microdilution method at pH 7.4", "assay_type": "functional", "in_short": "as §4"}},
  "data": [
    {"smiles": "Cc1onc(-c2ccccc2Cl)c1C(=O)N[C@@H]1C(=O)N2[C@@H]1SC(C)(C)[C@@H]2C(=O)O", "note": "[CLOXACILLIN]", "values": [
      {"measurement": "MIC", "setting": "Staphylococcus aureus [1]", "result": 0.06, "unit": "mg/L"},
      {"measurement": "log10cfu", "setting": "Staphylococcus aureus [2]", "result": 0.63},
      {"measurement": "log10cfu", "setting": "Staphylococcus aureus [3]", "result": 2.15},
      {"measurement": "EC50", "setting": "Staphylococcus aureus [4]", "result": 0.32, "unit": "mg/L"},
      {"measurement": "remaining at 24 h", "setting": "[5]", "result": 93.3, "unit": "%"},
      {"measurement": "log10cfu", "setting": "Staphylococcus aureus [6]", "result": 0.55},
      {"measurement": "Activity", "setting": "Staphylococcus aureus [7]", "result": 1.1, "unit": "mg/L"},
      {"measurement": "EC50", "setting": "Staphylococcus aureus [8]", "result": 4.25, "unit": "×MIC"},
      {"measurement": "log10cfu", "setting": "Staphylococcus aureus [9]", "result": 2.6},
      {"measurement": "log10cfu", "setting": "Staphylococcus aureus [10]", "result": 2.06},
      {"measurement": "MIC", "setting": "Staphylococcus aureus [11]", "result": 32, "unit": "mg/L"},
      {"measurement": "log10cfu", "setting": "Staphylococcus aureus [12]", "result": 0.78},
      {"measurement": "EC50", "setting": "Staphylococcus aureus [13]", "result": 8.51, "unit": "×MIC"},
      {"measurement": "Activity", "setting": "Staphylococcus aureus [14]", "result": 1, "unit": "mg/L"},
      {"measurement": "MIC", "setting": "Staphylococcus aureus [15]", "result": 0.06, "unit": "mg/L"},
      {"measurement": "MIC", "setting": "Staphylococcus aureus [16]", "result": 0.5, "unit": "mg/L"},
      {"measurement": "EC50", "setting": "Staphylococcus aureus [17]", "result": 3.14, "unit": "×MIC"},
      {"measurement": "Activity", "setting": "Staphylococcus aureus [18]", "result": 8.12, "unit": "mg/L"},
      {"measurement": "log10cfu", "setting": "Staphylococcus aureus [19]", "result": 0.99},
      {"measurement": "log10cfu", "setting": "Staphylococcus aureus [20]", "result": 0.78},
      {"measurement": "MIC", "setting": "Staphylococcus aureus [21]", "result": 16, "unit": "mg/L"}
    ]}
  ]
}
